Results: PMC3640342 (Pharmaceutical research, 2013)
In brackets after ≈: the same amount, converted by molar mass. Several values for one entry are separate records, joined by “and”; a condition that tells them apart may be missing. Identical values can stand only once. Like-named read-outs stand apart in the source and are kept apart here.

Columns and labels:
[1] = Single-dose oral PK at 40 mg/kg; type: in vivo, FVB mice; settings: single 40 mg/kg oral dose, ranking among 27 2-AMTs and Compd B
[2] = system: PrP^Sc levels in ScN2a-cl3 cells; assay: cells; type: cell-based, mouse
mouse liver microsomes = assay: Hepatic microsomal stability, mouse; type: in vitro ADME; settings: 1 μM; for t1/2: NADPH
Method in brief: (§1)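 Liver microsomes from mouse, rat or human (~0.5 mg/mL final) were incubated at 37°C with test compound at 1 μM final (0.6% ACN, 0.01% DMSO) in PBS pH 7.4 ± 0.05% PS80, with 1 mM NADPH or PBS.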

rat liver microsomes = assay: Hepatic microsomal stability, rat; type: in vitro ADME; settings: 1 μM; for t1/2: NADPH
Method in brief: as §1

human liver microsomes = assay: Hepatic microsomal stability, human; type: in vitro ADME; settings: 1 μM; for t1/2: NADPH
Method in brief: as §1

[3] = Solubility at pH 2, pH 7.4 and in FaSSIF; type: physicochemical; settings: for Solubility pH 7.4: pH 7.4 (phosphate) buffer
Media solubility = type: physicochemical; settings: media used in the cell-based assays, 10% FBS
[4] = Hepatic microsomal stability, mouse; type: in vitro ADME; settings: mouse, mouse liver microsomes, pH 7.4
Method in brief: as §1

[5] = Hepatic microsomal stability, rat; type: in vitro ADME; settings: rat, rat liver microsomes, pH 7.4
Method in brief: as §1

[6] = Hepatic microsomal stability, human; type: in vitro ADME; settings: human, human liver microsomes, pH 7.4
Method in brief: as §1

[7] = 3-day multidose PK in liquid diet; type: in vivo, FVB mice; settings: for Brain and plasma concentrations (C3-day) / Brain concentration (C3-day): 3 days in liquid diet
[8] = Single-dose oral gavage PK at 10 mg/kg; type: in vivo, FVB mice
Method in brief: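 Female FVB mice (~25 g) were dosed at 10 mg/kg by oral gavage in 20% propylene glycol, 5% ethanol, 5% labrosol and 70% PEG400. Two mice per time point were killed by CO2 at 0.25, 0.5, 1, 2, 4, 6 and 24 h. Heparinized plasma and brain (diluted five-fold in water, homogenized) were assayed by LC/MS/MS.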

[9] = mouse brain homogenate, 1 μM, corrected for dilution
FVB mice = assay: Drug tolerance / lethal toxicity on repeated dosing in liquid diet; type: in vivo
[10] = cell-culture media with 10% FBS, 1 μM
mouse plasma = settings: 1 μM
[11] = Single-dose IV PK at 1 mg/kg; type: in vivo, FVB mice; settings: female, FVB, mouse, plasma, iv, 1 mg/kg
Method in brief: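 Female FVB mice (~25 g) received 1 mg/kg by tail-vein injection in 10% DMSO in PEG400/water (1:1), 10% DMSO, or 10% ethanol in PEG400/water (1:1). Two mice per time point were killed by CO2 at 5 min and 0.25, 0.5, 1, 2, 4 and 6 h, and heparinized plasma was collected. After protein precipitation, samples were assayed by LC/MS/MS, and parameters came from noncompartmental sparse-sampling analysis.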

MDCK-MDR1 cells = assay: Bidirectional MDCK-MDR1 cell permeability; type: in vitro ADME, canine; settings: for Papp (A−B) / Papp (B−A): 10 μM, pH 7.4; for Efflux ratio: MDCK-MDR1 cells
[12] = female, FVB, mouse, brain, po, 10 mg/kg
[13] = female, FVB, mouse, plasma, po, 10 mg/kg

Cc1ccnc(Nc2nc(-c3ccc(O)cc3)cs2)c1 [IND49]
AUClast values, brain and plasma [1]: lowest AUClast values
EC50 [2]: > 10 µM

Cc1ccnc(Nc2nc(-c3ccc(OC(F)(F)F)cc3)cs2)c1 [IND78]
EC50 [2]: > 32 µM

Cc1ccc(Nc2nc(-c3c(-c4ccccc4)noc3C)cs2)nc1 [IND36]
EC50 [2]: > 32 µM

COc1ccc(-c2csc(Nc3cc4ccccc4cn3)n2)cc1OC [IND46]
% remaining after a 60-min incubation (mouse liver microsomes): 58%
% remaining after a 60-min incubation (rat liver microsomes): 61%
% remaining after a 60-min incubation (human liver microsomes): 83%
Solubility pH 7.4 ([3]; room temperature overnight): <1 μM
Solubility Media (Media solubility): 174 µM (≈ 63.2 µg/mL)

Cc1ccc(Nc2nc(-c3ccc(OC(F)(F)F)cc3)cs2)nc1 [IND26]
EC50 [2]: > 10 µM

Cc1ccc(Nc2nc(-c3ccc(-c4ccccn4)s3)cs2)nc1 [IND76]
EC50 [2]: 1.23 µM

C(=N\Nc1ccc(-c2cnco2)cc1)/c1ccncc1 [Compd B, (E)-5-(4-(2-(pyridin-4-ylmethylene)hydrazinyl)phenyl)oxazole, reference compound]
Unbound (%) (human plasma; human plasma, 1 μM): 2.1% and 2.10±1.11%
t1/2 (mouse liver microsomes): rapidly metabolized
half-life at 1 μM [4]: 30 min
remaining at 1 h, 1 μM [4]: 29%
t1/2 (rat liver microsomes): relatively stable
half-life at 1 μM [5]: > 60 min
remaining at 1 h, 1 μM [5]: 77%
t1/2 (human liver microsomes): relatively stable
half-life at 1 μM [6]: > 60 min
remaining at 1 h, 1 μM [6]: 68%
AUC/EC50 ratios in brain and plasma, total concentration ([7]; 100 mg/kg/day for 3 days, AUC = C3-day × τ): greater than 100
Brain and plasma concentrations (C3-day) ([7]; 25 and 50 mg/kg/day): below the level of quantification
%F (absolute oral bioavailability) ([8]; PO 10 mg/kg vs IV 1 mg/kg, plasma): 24.8%
Brain/Plasma AUClast Ratio ([8]; PO 10 mg/kg, 10 mg/kg): 0.51
AUC(0-t) [8, 12]: 1.06 ± 0.1 µM·h
Cmax [8, 12]: 460 ± 160 nM
tmax [8, 12]: 120 min
AUC(0-t) [8, 13]: 2.06 ± 0.06 µM·h
Cmax [8, 13]: 830 ± 380 nM
half-life [8, 13]: 60.6 min
tmax [8, 13]: 30 min
Unbound (%) [9]: 11% and 11.4±2.89%
Deaths (FVB mice; 150 mg/kg/day for 8 days in liquid diet): two of four mice
Lethal toxicity (FVB mice; 25, 50, and 100 mg/kg/day in liquid diet): none showed lethal toxicity
Unbound (%) [10]: 37% and 36.5±3.30%
Unbound (%) (mouse plasma): 9% and 9.06±2.31%
EC50 ([2]; Mus musculus, 120 h): 0.25 µM
Vd [11]: 1.53 L/kg
clearance [11]: 76 mL/min/kg

COc1ccc(Nc2nc(-c3ccc(OC)c(OC)c3)cs2)nc1 [IND44]
% remaining after a 60-min incubation (mouse liver microsomes): 24%
t1/2 (mouse liver microsomes): 29 min
% remaining after a 60-min incubation (rat liver microsomes): 39%
t1/2 (rat liver microsomes): 45 min
% remaining after a 60-min incubation (human liver microsomes): 48%
t1/2 (human liver microsomes): 58 min
Solubility pH 7.4 ([3]; room temperature overnight): <1 μM

Cc1ccc(Nc2nc(-c3cccc(C#N)c3)cs2)nc1 [IND38]
EC50 [2]: 2.29 µM

Cc1ccnc(Nc2nc(-c3ccc4c(c3)OCCO4)cs2)c1 [IND57]
EC50 [2]: > 10 µM

COc1ccc(-c2csc(Nc3cnccn3)n2)cc1OC [IND82]
EC50 [2]: 15.6 µM

Cc1ccc(Nc2nc(-c3ccncc3)cs2)nc1 [IND29]
EC50 [2]: 1.57 µM

Cc1ccc(Nc2nc(-c3cc(-c4ccccc4)no3)cs2)nc1 [IND33]
% remaining after a 60-min incubation (mouse liver microsomes): 111%
% remaining after a 60-min incubation (rat liver microsomes): 73%
% remaining after a 60-min incubation (human liver microsomes): 42%
Brain concentration (C3-day) ([7]; 130 mg/kg dose): ~ 30 μM
Papp (A−B) (MDCK-MDR1 cells): 6.8 ×10⁻⁶ cm/s
Papp (B−A) (MDCK-MDR1 cells): 8.3 ×10⁻⁶ cm/s
Efflux ratio (MDCK-MDR1 cells): 1.2
EC50 [2]: 0.94 µM
Solubility pH 7.4 ([3]; room temperature overnight): <1 μM
Solubility Media (Media solubility): 225 µM (≈ 75.2 µg/mL)

COc1ccc(-c2csc(Nc3ccc(C(F)(F)F)cn3)n2)cc1OC [IND43]
EC50 [2]: 2.53 µM

Cc1ccnc(Nc2nc(-c3ccccc3O)cs2)c1 [IND48]
AUClast values, brain and plasma [1]: lowest AUClast values
EC50 [2]: > 10 µM

COc1ccc(-c2csc(Nc3cc(C)ccn3)n2)cc1OC [IND42]
EC50 [2]: 1 µM

Cc1ccnc(Nc2nc(-c3cc(-c4ccc(Cl)cc4)no3)cs2)c1 [IND64]
EC50 [2]: 0.85 µM

COc1ccc(-c2csc(Nc3ccc4ccccc4n3)n2)cc1OC [IND47]
% remaining after a 60-min incubation (mouse liver microsomes): 56%
% remaining after a 60-min incubation (rat liver microsomes): 50%
% remaining after a 60-min incubation (human liver microsomes): 113%
Brain and plasma concentrations (C3-day) ([7]; 40, 80, 130 and 210 mg/kg/day): ≤ 1 µM
Papp (A−B) (MDCK-MDR1 cells): 9.2 ×10⁻⁶ cm/s
Papp (B−A) (MDCK-MDR1 cells): 8.9 ×10⁻⁶ cm/s
Efflux ratio (MDCK-MDR1 cells): 1
EC50 [2]: 0.43 µM
Solubility pH 7.4 ([3]; room temperature overnight): <1 μM
Solubility Media (Media solubility): 52 µM (≈ 18.9 µg/mL)

Cc1ccnc(Nc2nc(-c3ccncc3)cs2)c1 [IND52]
% remaining after a 60-min incubation (mouse liver microsomes): 0%
% remaining after a 60-min incubation (rat liver microsomes): 8%
% remaining after a 60-min incubation (human liver microsomes): 30%
Brain concentration (C3-day) ([7]; 40 mg/kg dose): no measurable brain concentrations
Papp (A−B) (MDCK-MDR1 cells): 36.2 ×10⁻⁶ cm/s
Papp (B−A) (MDCK-MDR1 cells): 48.7 ×10⁻⁶ cm/s
Efflux ratio (MDCK-MDR1 cells): 1.3
EC50 [2]: 4.95 µM
Solubility FaSSIF ([3]; fasted-state simulated intestinal fluid): 2 µM (≈ 0.537 µg/mL)
Solubility pH 2.0 ([3]; pH 2 (HCl) buffer, room temperature overnight): 215 μM
Solubility pH 7.4 ([3]; room temperature overnight): 1 μM
Solubility Media (Media solubility): 76 µM (≈ 20.4 µg/mL)

COc1ccc(-c2csc(Nc3cc4ccccc4cn3)n2)cc1 [IND86]
EC50 [2]: 0.34 µM

c1ccc2cc(Nc3nc(-c4cc5ccccc5o4)cs3)ncc2c1 [IND91]
Brain and plasma concentrations (C3-day) ([7]; 40, 80, 130 and 210 mg/kg/day): ≤ 1 µM
EC50 [2]: 0.92 µM

COc1ccc(-c2csc(Nc3ccc(C)cn3)n2)c(OC)c1 [IND74]
EC50 [2]: 3.13 µM

CC(=O)CC(c1ccccc1)c1c(O)c2ccccc2oc1=O (stereo not shown) [Warfarin]
Unbound (%) (human plasma; human, plasma, pH 7.4): 0.68±0.0023%

Cc1cccc(Nc2nc(-c3cc4ccccc4o3)cs2)n1 [IND22]
% remaining after a 60-min incubation (mouse liver microsomes): 40%
t1/2 (mouse liver microsomes): 49 min
% remaining after a 60-min incubation (rat liver microsomes): 64%
t1/2 (rat liver microsomes): > 60 min
% remaining after a 60-min incubation (human liver microsomes): 99%
t1/2 (human liver microsomes): > 60 min
Papp (A−B) (MDCK-MDR1 cells): 9.5 ×10⁻⁶ cm/s
Papp (B−A) (MDCK-MDR1 cells): 8.4 ×10⁻⁶ cm/s
Efflux ratio (MDCK-MDR1 cells): 0.9
EC50 [2]: 1.46 µM
Solubility pH 7.4 ([3]; room temperature overnight): <1 μM
Solubility Media (Media solubility): 20 µM (≈ 6.15 µg/mL)

c1ccc2cc(Nc3nc(-c4ccncc4)cs3)ncc2c1 [IND85]
% remaining after a 60-min incubation (mouse liver microsomes): 6%
% remaining after a 60-min incubation (rat liver microsomes): 32%
% remaining after a 60-min incubation (human liver microsomes): 66%
Brain and plasma concentrations (C3-day) ([7]; 40, 80, 130 and 210 mg/kg/day): ≤ 1 µM
Papp (A−B) (MDCK-MDR1 cells): 3.03 ×10⁻⁶ cm/s
Papp (B−A) (MDCK-MDR1 cells): 4.44 ×10⁻⁶ cm/s
Efflux ratio (MDCK-MDR1 cells): 1.5
EC50 [2]: 0.31 µM
Solubility pH 7.4 ([3]; room temperature overnight): <1 μM
Solubility Media (Media solubility): 116 µM (≈ 35.3 µg/mL)
